ChEMBL document CHEMBL1156669, “Aldehyde dehydrogenase inhibitors: alpha,beta-acetylenic N-substituted aminothiolesters are reversible growth inhibitors of normal epithelial but irreversible apoptogens for cancer epithelial cells from human prostate in culture” (Eur J Med Chem, 2008)
pIC50: −log10 of the molar value. The source made the active and inactive calls. The rule behind the calls is not given here.

Assays:
BaF3 = assay: Induction of apoptosis in mouse BAF3 cells overexpressing bcl2; type: functional, cell-based
[1] = target: T1, Aldehyde dehydrogenase 1, mitochondrial (Saccharomyces cerevisiae) (UniProt P22281); assay: Inhibition of yeast ALDH1 at 600 uM
T1 sequence (whole entry): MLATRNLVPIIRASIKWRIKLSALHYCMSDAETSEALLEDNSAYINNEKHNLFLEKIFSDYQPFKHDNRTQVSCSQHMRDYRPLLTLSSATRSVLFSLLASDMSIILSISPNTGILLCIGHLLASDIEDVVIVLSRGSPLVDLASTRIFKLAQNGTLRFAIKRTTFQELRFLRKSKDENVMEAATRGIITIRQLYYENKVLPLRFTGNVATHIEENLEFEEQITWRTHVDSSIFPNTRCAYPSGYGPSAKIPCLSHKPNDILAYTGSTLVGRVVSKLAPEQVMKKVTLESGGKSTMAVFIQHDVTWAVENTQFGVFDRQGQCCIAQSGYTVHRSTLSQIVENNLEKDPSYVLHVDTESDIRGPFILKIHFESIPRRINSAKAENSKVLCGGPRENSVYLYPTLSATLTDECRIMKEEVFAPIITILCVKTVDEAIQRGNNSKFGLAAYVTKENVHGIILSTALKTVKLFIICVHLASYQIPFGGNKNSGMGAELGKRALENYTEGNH

MRC5 = assay: Growth inhibition of human MRC5 cells; type: cell-based
DU-145 [2] = assay: Growth inhibition of human DU145 cells administered after 3 days; type: functional, cell-based; settings: DU-145, 72 h
In short: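 DU145 in RPMI 1640 with 10% FCS; 1 × 10⁵ cells per well in 24-well plates, compound added 4 h after seeding. After 3 days the adherent sheet was washed twice with PBS and harvested in 0.14 M NaOH, and protein content measured. IC50 is the mean of three experiments.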

[3] = Growth inhibition of HPEN cells administered after 3 days; type: cell-based; settings: Homo sapiens, 72 h
In short: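 HPENC in PrEGM with supplement and 10% FCS; 1 × 10⁵ cells per well in 24-well plates, compound added 4 h after seeding once adhered. After 3 days, growth read as protein content. IC50 is the mean of three experiments.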

[4] = Growth inhibition of human androgen-sensitive MOP cells after 3 days; type: functional; settings: 72 h
In short: (§1)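 MOP (androgen-sensitive, LNCaP grown long-term in steroid-deprived medium) and ME (from regrown MOP xenografts under androgen) in RPMI 1640 with 5% charcoal-treated FCS. Seeded 1 × 10⁵ cells per well in 24-well plates, compound added at 4 h, cell count by Coulter counter after 3 days. IC50 is the mean of three experiments.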

[5] = Growth inhibition of human androgen-resistant ME cells after 3 days; type: functional; settings: 72 h; in short: as §1
DU-145 [6] = assay: Growth inhibition of human DU145 cells at 2 uM after 3 days; type: functional; settings: DU-145, 72 h
In short: (§2)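 Cells seeded at 1 × 10⁵ per well in 24-well plates; compound added 4 h post-seeding and left for 3 days. Growth inhibition measured as protein content relative to control. HPENC values are means of three experiments in duplicate; DU145 values are means of five experiments in duplicate.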

DU-145 [7] = assay: Growth inhibition of human DU145 cells at 5 uM after 3 days; type: functional; settings: DU-145, 72 h; in short: as §2
DU-145 [8] = assay: Growth inhibition of human DU145 cells at 10 uM after 3 days; type: functional; settings: DU-145, 72 h; in short: as §2
[9] = Growth inhibition of HPEN cells at 2 uM after 3 days; type: cell-based; settings: human; in short: as §2
[10] = Growth inhibition of HPEN cells at 5 uM after 3 days; type: cell-based; settings: human; in short: as §2
[11] = Growth inhibition of HPEN cells at 10 uM after 3 days; type: cell-based; settings: human; in short: as §2
DU-145 [12] = assay: Reversal of growth inhibition in human DU145 cells assessed as increase in cell number at 10 uM after 8 days; type: functional
In short: (§3)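 Cells seeded in six wells and treated from 4 h after seeding. Two wells were left in the original drug-containing medium for a further 5 days. Growth measured on day 8 as protein content of adherent cells and expressed as the day 8/day 3 ratio. EtOH vehicle controls were handled identically. Two experiments in duplicate.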

DU-145 [13] = assay: Reversal of growth inhibition in human DU145 cells assessed as increase in cell number at 15 uM after 8 days; type: functional; in short: as §3
DU-145 [14] = assay: Reversal of growth inhibition in human DU145 cells assessed as increase in cell number at 10 uM on day 3 replaced with fresh medium without drug and measured after 8 days; type: functional
In short: (§4)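 Cells were treated for 3 days. The medium was then aspirated, the sheet washed with PBS and fresh drug-free medium added, followed by 5 more days of culture. Growth measured on day 8 as adherent-cell protein and expressed relative to the day-3 protein content of parallel wells. Two experiments in duplicate.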

DU-145 [15] = assay: Reversal of growth inhibition in human DU145 cells assessed as increase in cell number at 15 uM on day 3 replaced with fresh medium without drug and measured after 8 days; type: functional; in short: as §4
[16] = Reversal of growth inhibition in HPEN cells assessed as increase in cell number at 10 uM after 8 days; type: cell-based; settings: human, 192 h; in short: as §3
[17] = Reversal of growth inhibition in HPEN cells assessed as increase in cell number at 15 uM after 8 days; type: cell-based; settings: human, 192 h; in short: as §3
[18] = Reversal of growth inhibition in HPEN cells assessed as increase in cell number at 10 uM on day 3 replaced with fresh medium without drug and measured after 8 days; type: cell-based; settings: human, 192 h; in short: as §4
[19] = Reversal of growth inhibition in HPEN cells assessed as increase in cell number at 15 uM on day 3 replaced with fresh medium without drug and measured after 8 days; type: cell-based; settings: human, 192 h; in short: as §4
[20] = target: T2, Aldehyde dehydrogenase 1A1 (Homo sapiens) (UniProt P00352); assay: Inhibition of ALDH1 in human DU145 cells at 2.5 uM after 3 days; type: cell-based; settings: DU-145
T2 sequence (whole entry): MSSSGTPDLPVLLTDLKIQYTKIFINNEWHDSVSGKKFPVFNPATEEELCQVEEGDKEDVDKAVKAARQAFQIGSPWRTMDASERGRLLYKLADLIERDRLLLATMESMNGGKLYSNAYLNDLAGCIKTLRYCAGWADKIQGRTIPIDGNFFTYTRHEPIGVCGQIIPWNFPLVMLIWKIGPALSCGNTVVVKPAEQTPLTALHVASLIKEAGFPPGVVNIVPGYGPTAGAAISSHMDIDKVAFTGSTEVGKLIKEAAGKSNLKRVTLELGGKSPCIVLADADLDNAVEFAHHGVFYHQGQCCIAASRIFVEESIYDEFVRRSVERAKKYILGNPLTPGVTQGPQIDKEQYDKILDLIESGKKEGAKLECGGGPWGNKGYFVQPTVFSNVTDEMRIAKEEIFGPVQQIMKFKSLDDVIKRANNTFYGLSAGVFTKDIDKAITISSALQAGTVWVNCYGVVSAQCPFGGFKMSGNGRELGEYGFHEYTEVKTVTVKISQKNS
In short: (§5)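 DU145 treated for 3 days, trypsinised, washed in PBS and lysed in 60 mM sodium phosphate pH 7 with 1% Triton X-100 and 1 mM EDTA, 30 min at 4 °C; lysate spun at 48,000g for 30 min. ALDH1: supernatant in phosphate pH 8.5, 1 mM EDTA, 100 mM KCl, 2.35 mM NAD, propanal substrate. ALDH3: 5 mM benzaldehyde, 2.5 mM NADP, 1 mM pyrazole. Two experiments in duplicate.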

[21] = target: T2, Aldehyde dehydrogenase 1A1 (Homo sapiens); assay: Inhibition of ALDH1 in human DU145 cells at 5 uM after 3 days; type: cell-based; settings: DU-145; in short: as §5
[22] = target: T2, Aldehyde dehydrogenase 1A1 (Homo sapiens); assay: Inhibition of ALDH1 in human DU145 cells at 7.5 uM after 3 days; type: cell-based; settings: DU-145; in short: as §5
[23] = target: T3, Aldehyde dehydrogenase, dimeric NADP-preferring (Homo sapiens) (UniProt P30838); assay: Inhibition of ALDH3 in human DU145 cells at 2.5 uM after 3 days; type: cell-based; settings: DU-145; in short: as §5
T3 sequence (whole entry): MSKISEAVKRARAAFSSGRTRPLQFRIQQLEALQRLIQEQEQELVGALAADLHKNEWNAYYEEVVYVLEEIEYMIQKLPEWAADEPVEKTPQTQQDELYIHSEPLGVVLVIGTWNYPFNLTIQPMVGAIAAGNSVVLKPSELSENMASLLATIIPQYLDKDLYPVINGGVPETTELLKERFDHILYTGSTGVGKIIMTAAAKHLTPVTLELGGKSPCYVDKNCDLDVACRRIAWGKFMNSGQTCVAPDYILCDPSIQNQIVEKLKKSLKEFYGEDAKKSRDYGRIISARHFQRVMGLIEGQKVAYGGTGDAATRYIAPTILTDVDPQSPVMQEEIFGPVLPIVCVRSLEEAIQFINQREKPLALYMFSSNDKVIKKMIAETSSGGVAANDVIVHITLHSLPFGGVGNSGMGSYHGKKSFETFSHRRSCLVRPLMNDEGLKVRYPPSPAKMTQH

[24] = target: T3, Aldehyde dehydrogenase, dimeric NADP-preferring (Homo sapiens); assay: Inhibition of ALDH3 in human DU145 cells at 5 uM after 3 days; type: cell-based; settings: DU-145; in short: as §5
[25] = target: T3, Aldehyde dehydrogenase, dimeric NADP-preferring (Homo sapiens); assay: Inhibition of ALDH3 in human DU145 cells at 7.5 uM after 3 days; type: cell-based; settings: DU-145; in short: as §5
DU-145 [26] = assay: Growth inhibition of human DU145 cells at 15 uM after 3 days; type: functional; settings: DU-145, 72 h
In short: (§6)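 Vehicle controls received 0.5% EtOH. Cells seeded at 1 × 10⁵ per well, compound added at 4 h. Growth inhibition measured by protein content at day 3; two experiments, each in duplicate.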

[27] = Growth inhibition of HPEN cells at 15 uM after 3 days; type: cell-based; settings: human; in short: as §6
[28] = Growth inhibition of rat JM2 cells; type: functional, cell-based
RH7777 = assay: Growth inhibition of RH7777 cells; type: functional, cell-based; settings: Rattus norvegicus
DU-145 [29] = assay: Increase in superoxide anion level in human DU145 cells at 10 uM after 3 days by flow cytometry; type: functional, cell-based
DU-145 [30] = assay: Decrease in redox potential in human DU145 cells at 10 uM after 3 days by flow cytometry; type: functional, cell-based
DU-145 [31] = assay: Induction of apoptosis in human DU145 cells assessed as apoptotic cells in flow cytometry region H1 at 10 uM after 3 days by flow cytometry
DU-145 [32] = assay: Induction of apoptosis in human DU145 cells assessed as apoptotic cells in flow cytometry region H3 at 10 uM after 3 days by flow cytometry

Compound: CSC(=O)C#CC(C)(C)N1CCOCC1
- pIC50 (BaF3): 4.92
- inhibition [1]: 15%
- pIC50 (MRC5): 4.54
- pIC50 (DU-145 [2]): 5.03
- pIC50 [3]: < 5.00
- pIC50 [4]: 5.00
- pIC50 [5]: 5.00
- inhibition at 2 µM (DU-145 [6]): 0%
- inhibition at 5 µM (DU-145 [7]): 8%
- inhibition at 10 µM (DU-145 [8]): 70%
- inhibition at 72 h, 2 µM [9]: 3%
- inhibition at 72 h, 5 µM [10]: 6%
- inhibition at 72 h, 10 µM [11]: 11%
- Activity (DU-145 [12]): 3
- Activity (DU-145 [13]): 1.9
- Activity (DU-145 [14]): 2.6
- Activity (DU-145 [15]): 1.6
- Activity [16]: 0.4
- Activity [17]: 1.4
- Activity [18]: 1.6
- Activity [19]: 2.6
- inhibition [20]: 3%
- inhibition [21]: 20%
- inhibition [22]: 32%
- inhibition [23]: 40%
- inhibition [24]: 60%
- inhibition [25]: 78%
- inhibition at 15 µM (DU-145 [26]): 88%
- inhibition at 72 h, 15 µM [27]: 37%

Compound: CSC(=O)C#CC(C)(C)N1CCc2ccccc21
- pIC50 (DU-145 [2]): 5.15

Compound: CN(C)C(=S)C#CC(C)(C)N1CCOCC1
- pIC50 (DU-145 [2]): 4.00

Compound: CSC(C#CC(C)(C)N1CCOCC1)=[N+](C)C
- pIC50 (DU-145 [2]): < 4.00

Compound: CSC(=O)C#CC(C)(C)N1CCCC1
- pIC50 (DU-145 [2]): 5.17

Compound: CSC(=O)C#CC(C)(C)N1CCSCC1
- pIC50 (DU-145 [2]): 4.27

Compound: CSC(=O)C#CC(C)(C)N(C)C
- pIC50 [28]: 5.00
- pIC50 (RH7777): 5.00
- pIC50 (MRC5): 5.10
- pIC50 (DU-145 [2]): 5.14
- pIC50 [3]: 5.01
- pIC50 [4]: 5.52
- pIC50 [5]: 5.52
- inhibition at 2 µM (DU-145 [6]): 6%
- inhibition at 5 µM (DU-145 [7]): 34%
- inhibition at 10 µM (DU-145 [8]): 78%
- inhibition at 72 h, 2 µM [9]: 6%
- inhibition at 72 h, 5 µM [10]: 23%
- inhibition at 72 h, 10 µM [11]: 60%
- Activity (DU-145 [12]): 2.5
- Activity (DU-145 [14]): 2.7
- Activity [16]: 0.9
- Activity [18]: 2.8
- Activity (DU-145 [29]): Active
- inhibition [20]: 15%
- inhibition [21]: 40%
- inhibition [22]: 78%
- inhibition [23]: 40%
- inhibition [24]: 62%
- inhibition [25]: 100%
- Activity (DU-145 [30]): Active
- Activity (DU-145 [31]): Active
- Activity (DU-145 [32]): Active

Compound: CSC(=O)C#CC(C)(C)N(Cc1ccccc1)Cc1ccccc1
- pIC50 (DU-145 [2]): 5.15
